In ChEMBL document CHEMBL1154778, “Synthesis and biological evaluation of C-5 methyl substituted 4-arylthio and 4-aryloxy-3-Iodopyridin-2(1H)-one type anti-HIV agents” (J Med Chem, 2009):

Experiments:
[1] = system: Human immunodeficiency virus 1; assay: Antiviral activity against HIV1 HXB2 harboring K103N mutant reverse transcriptase infected in human MT4 cells after 5 days by MTT assay; assay type: functional, organism-based; details: Human immunodeficiency virus 1, HXB2, MT4, 120 h
Summary of the method: (§1)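 Mutant viruses were made by recombining the mutant PR-RT sequence into a PR-RT-deleted HIV-1 HXB2 proviral clone. MT4 cells were grown in RPMI 1640 with 10% FCS and antibiotics. Virus at 200 CCID50/well and 30000 cells/well were incubated with varied compound concentrations for 5 days at 37 °C, 5% CO2. MTT viability gave IC50, the concentration giving 50% infection versus the drug-free control.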

[2] = system: Human immunodeficiency virus 1; assay: Antiviral activity against HIV1 HXB2 harboring Y188L mutant reverse transcriptase infected in human MT4 cells after 5 days by MTT assay; assay type: functional, organism-based; details: Human immunodeficiency virus 1, HXB2, MT4, 120 h; summary of the method: as §1
[3] = system: Human immunodeficiency virus 1; assay: Antiviral activity against HIV-1 LAI harboring wild type reverse transcriptase infected in human MT4 cells after 5 days by MTT assay; assay type: functional, organism-based; details: Human immunodeficiency virus 1, LAI, MT4, 120 h
Summary of the method: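 MT4 cells were kept in RPMI 1640 with 10% fetal calf serum and antibiotics at 37 °C, 5% CO2. A range of compound concentrations was incubated with HIV-1 LAI at 200 CCID50/well and 30000 MT4 cells/well for 5 days at 37 °C. Cell viability was read by MTT, and IC50 was the concentration giving 50% infection versus the drug-free control.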

[4] = system: Human immunodeficiency virus 1; assay: Antiviral activity against HIV1 HXB2 harboring Y181C mutant reverse transcriptase infected in human MT4 cells after 5 days by MTT assay; assay type: functional, organism-based; details: Human immunodeficiency virus 1, HXB2, MT4, 120 h; summary of the method: as §1
[5] = Selectivity index, ratio of CC50 for human MT4 cells to IC50 for HIV-1 LAI harboring wild type reverse transcriptase infected in human MT4 cells; assay type: functional
Summary of the method: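 Cytotoxicity was measured in mock-infected MT4 cultures (30000 cells/well) given the same compound concentration range, run in parallel with the infected cultures for 5 days at 37 °C, 5% CO2, with MTT viability. CC50 was the concentration reducing viability by 50% versus the drug-free control. SI was CC50 divided by IC50 against HIV-1 LAI.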

[6] = system: Human immunodeficiency virus 1; assay: Antiviral activity against HIV1 HXB2 harboring 227L and 106A mutant reverse transcriptase infected in human MT4 cells after 5 days by MTT assay; assay type: functional, organism-based; details: Human immunodeficiency virus 1, HXB2, MT4, 120 h; summary of the method: as §1
[7] = system: Human immunodeficiency virus 1; assay: Antiviral activity against HIV1 HXB2 harboring 100I mutant reverse transcriptase infected in human MT4 cells after 5 days by MTT assay; assay type: functional, organism-based; details: Human immunodeficiency virus 1, HXB2, MT4, 120 h; summary of the method: as §1
[8] = system: Human immunodeficiency virus 1; assay: Antiviral activity against HIV1 HXB2 harboring 227C mutant reverse transcriptase infected in human MT4 cells after 5 days by MTT assay; assay type: functional, organism-based; details: Human immunodeficiency virus 1, HXB2, MT4, 120 h; summary of the method: as §1

Row | Structure (SMILES) | IC50 [1] | IC50 [2] | IC50 [3] | IC50 [4] | Ratio CC50/IC50 [5] | IC50 [6] | IC50 [7] | IC50 [8]
1 | Cc1cc(C)cc(Oc2c(Cn3cc(Br)cn3)c(C)[nH]c(=O)c2I)c1 | 7.94 nM | 100 nM | 7.94 nM | 31.6 nM | >12589 |  |  | 
2 | COCC1CN(Cc2c(C)[nH]c(=O)c(I)c2Sc2cc(C)cc(C)c2)CCO1 (stereo not drawn) | 1 nM | 125 nM | 1.25 nM | 25.1 nM | >50119 |  |  | 
3 | Cc1cc(C)cc(Sc2c(Cn3cc(Br)cn3)c(C)[nH]c(=O)c2I)c1 | 5.01 nM | 316 nM | 10 nM | 39.8 nM | >10000 |  |  | 
4 | Cc1cc(C)cc(Oc2c(COCCO)c(C)[nH]c(=O)c2I)c1 | 39.8 nM | 501 nM | 1.99 nM | 31.6 nM | >50119 |  |  | 
5 | Cc1cc(C)cc(Oc2c(CNC(=O)c3cc4ccccc4o3)c(C)[nH]c(=O)c2I)c1 | 199 nM | 158 nM | 6.3 nM | 31.6 nM | >15849 |  |  | 
6 | Cc1cc(C)cc(Oc2c(CSC(C)C)c(C)[nH]c(=O)c2I)c1 | 12.5 nM | 316 nM | 5 nM | 39.8 nM | >19953 |  |  | 
7 | Cc1cc(C)cc(Oc2c(Cn3cncc3C)c(C)[nH]c(=O)c2I)c1 | 10 nM | 125 nM | 5.01 nM | 31.6 nM | >19952 |  |  | 
8 | Cc1cc(C)cc(Oc2c(CN3CCOC(CC#N)C3)c(C)[nH]c(=O)c2I)c1 (stereo not drawn) | 6.3 nM | 100 nM | 6.3 nM | 31.6 nM | >15849 |  |  | 
9 | CCS(=O)(=O)Cc1c(C)[nH]c(=O)c(I)c1Oc1cc(C)cc(C)c1 | 39.8 nM | 794 nM | 7.94 nM | 158 nM | >12589 |  |  | 
10 | CCOCc1c(C)[nH]c(=O)c(I)c1Sc1cc(C)cc(C)c1 | 1.25 nM | 251 nM | 1.99 nM | 31.6 nM | 50119 |  |  | 
11 | Cc1cc(C)cc(Sc2c(CNC=O)c(C)[nH]c(=O)c2I)c1 | 1.25 nM | 199 nM | 1.25 nM | 31.6 nM | >79433 |  |  | 
12 | Cc1cc(C)cc(Sc2c(CSCCc3cnccn3)c(C)[nH]c(=O)c2I)c1 | 5.01 nM | 199 nM | 1.99 nM | 31.6 nM | >39811 |  |  | 
13 | COCC1CCN(Cc2c(C)[nH]c(=O)c(I)c2Sc2cc(C)cc(C)c2)CC1 | 19.9 nM | 3160 nM | 5.01 nM | 630 nM | 7943 |  |  | 
14 | Cc1cc(C)cc(Sc2c(CN(C)Cc3ccco3)c(C)[nH]c(=O)c2I)c1 | 15.8 nM | 794 nM | 6.3 nM | 50.1 nM | >15849 |  |  | 
15 | COC1CCCN(Cc2c(C)[nH]c(=O)c(I)c2Sc2cc(C)cc(C)c2)C1 (stereo not drawn) | 3.16 nM | 125 nM | 5.01 nM | 25.1 nM | >19953 |  |  | 
16 | Cc1cc(C)cc(Sc2c(Cn3nc(CC#N)nc3C)c(C)[nH]c(=O)c2I)c1 | 25.1 nM | 199 nM | 5.01 nM | 39.8 nM | >19953 |  |  | 
17 | Cc1cc(C)cc(Oc2c(Cn3cccn3)c(C)[nH]c(=O)c2I)c1 | 6.3 nM | 316 nM | 5.01 nM | 31.6 nM | >19952 |  |  | 
18 | Cc1cc(C)cc(Sc2c(CSCC(C)C)c(C)[nH]c(=O)c2I)c1 | 10 nM | 2510 nM | 7.94 nM | 199 nM | >12589 |  |  | 
19 | Cc1cc(C)cc(Oc2c(CSC3CCCC3)c(C)[nH]c(=O)c2I)c1 | 31.6 nM | 630 nM | 10 nM | 100 nM | >10000 |  |  | 
20 | Cc1cc(C)cc(Sc2c(Cn3ncnc3C)c(C)[nH]c(=O)c2I)c1 | 15.8 nM | 316 nM | 1.99 nM | 31.6 nM | >12589 |  |  | 
21 | Cc1cc(C)cc(Oc2c(COCc3ccc(F)cc3)c(C)[nH]c(=O)c2I)c1 | 7.94 nM | 79.4 nM | 7.94 nM | 25.1 nM | >12589 |  |  | 

Row | Structure (SMILES) | IC50 [1] | IC50 [2] | IC50 [3] | IC50 [4] | Ratio CC50/IC50 [5] | IC50 [6] | IC50 [7] | IC50 [8]
22 | Cc1cc(C)cc(Sc2c(CN3CCOC(CCO)C3)c(C)[nH]c(=O)c2I)c1 (stereo not drawn) | 1.58 nM | 199 nM | 1.58 nM | 31.6 nM | 31623 |  |  | 
23 | Cc1cc(C)cc(Oc2c(COCC3CCCO3)c(C)[nH]c(=O)c2I)c1 (stereo not drawn) | 31.6 nM | 501 nM | 7.94 nM | 39.8 nM | >12589 |  |  | 
24 | Cc1cc(C)cc(Sc2c(Cn3cnc(C)c3/C=N/O)c(C)[nH]c(=O)c2I)c1 | 158 nM | 3160 nM | 6.3 nM | 1260 nM | >15849 |  |  | 
25 | Cc1cc(C)cc(Sc2c(Cc3ccc[nH]3)c(C)[nH]c(=O)c2I)c1 | 0.5 nM | 50.1 nM | 3.98 nM | 10 nM | >25119 |  |  | 
26 | CNC(=O)CSCc1c(C)[nH]c(=O)c(I)c1Sc1cc(C)cc(C)c1 | 3.98 nM | 794 nM | 1.58 nM | 39.8 nM | >63096 |  |  | 
27 | CCSCc1c(C)[nH]c(=O)c(I)c1Sc1cc(C)cc(C)c1 | 5.01 nM | 630 nM | 3.16 nM | 31.6 nM | >15849 |  |  | 
28 | Cc1cc(C)cc(Oc2c(COCc3cccs3)c(C)[nH]c(=O)c2I)c1 | 6.3 nM | 50.1 nM | 6.3 nM | 31.6 nM | >15849 |  |  | 
29 | Cc1cc(C)cc(Sc2c(Cn3nc(C)nc3C)c(C)[nH]c(=O)c2I)c1 | 31.6 nM | 158 nM | 3.16 nM | 39.8 nM | >31623 |  |  | 
30 | Cc1cc(C)cc(Sc2c(CSC(C)C)c(C)[nH]c(=O)c2I)c1 | 31.6 nM | 3160 nM | 7.94 nM | 630 nM | >12589 |  |  | 
31 | Cc1cc(C)cc(Oc2c(COCc3ccsc3)c(C)[nH]c(=O)c2I)c1 | 25.1 nM | 100 nM | 5 nM | 25.1 nM | >19953 |  |  | 
32 | Cc1cc(C)cc(Sc2c(CN3CCC(C(N)=O)CC3)c(C)[nH]c(=O)c2I)c1 | 10 nM | 1260 nM | 5.01 nM | 158 nM | >19953 |  |  | 
33 | Cc1cc(C)cc(Sc2c(CN3CCCCC3)c(C)[nH]c(=O)c2I)c1 | 31.6 nM | 7940 nM | 6.3 nM | 794 nM | >15849 |  |  | 
34 | Cc1cc(C)cc(Oc2c(-n3ccnc3C#N)c(C)[nH]c(=O)c2I)c1 | 12.5 nM | 125 nM | 6.3 nM | 39.8 nM | >15848 |  |  | 
35 | Cc1cc(C)cc(Oc2c(CN3CCCC(C#N)C3)c(C)[nH]c(=O)c2I)c1 (stereo not drawn) | 6.3 nM | 199 nM | 3.98 nM | 31.6 nM | 19953 |  |  | 
36 | Cc1cc(C)cc(Oc2c(Cn3cnc(C#N)c3C#N)c(C)[nH]c(=O)c2I)c1 | 31.6 nM | 1000 nM | 10 nM | 199 nM | >10000 |  |  | 
37 | Cc1cc(C)cc(Oc2c(CN3CCSC3)c(C)[nH]c(=O)c2I)c1 | 15.8 nM | 251 nM | 6.3 nM | 39.8 nM | >15848 |  |  | 
38 | Cc1cc(C)cc(Oc2c(CN3CCSCC3)c(C)[nH]c(=O)c2I)c1 | 7.94 nM | 125 nM | 6.3 nM | 39.8 nM | >15849 |  |  | 
39 | Cc1cc(C)cc(Oc2c(COCc3ccccc3)c(C)[nH]c(=O)c2I)c1 | 31.6 nM | 125 nM | 7.94 nM | 31.6 nM | >12589 |  |  | 
40 | Cc1cc(C)cc(Sc2c(CSCc3cccs3)c(C)[nH]c(=O)c2I)c1 | 10 nM | 794 nM | 10 nM | 39.8 nM | >10000 |  |  | 
41 | Cc1cc(C)cc(Sc2c(Cn3cnc(-c4ccccc4)n3)c(C)[nH]c(=O)c2I)c1 | 7.94 nM | 39.8 nM | 6.3 nM | 10 nM | >15849 |  |  | 
42 | COCCSCc1c(C)[nH]c(=O)c(I)c1Oc1cc(C)cc(C)c1 | 1.58 nM | 31.6 nM | 1.99 nM | 7.94 nM | >50119 | 199 nM | 10 nM | 199 nM
